Measurements: ChEMBL document CHEMBL1817630, “Stereostructure-based differences in the interactions of cardiotoxic local anesthetics with cholesterol-containing biomimetic membranes” (Bioorg Med Chem, 2011)
Activity calls are given as the source filed them. No cut-off for these calls is given here.

Tests used:
Canis familiaris [1] = organism: Canis familiaris; assay: Cardiotoxicity in dog assessed as total plasma concentration causing cardiovascular collapse measured after 20 mins; format: toxicity, organism-based, Canis lupus familiaris
Canis familiaris [2] = organism: Canis familiaris; assay: Cardiotoxicity in dog assessed as free plasma concentration causing cardiovascular collapse measured after 20 mins; format: toxicity, organism-based, Canis lupus familiaris
Lipid bilayer [3] = assay: Increase in membrane fluidity in DPH-labeled liposomal membrane containing 40 mol% cholesterol assessed as change in DPH fluorescence polarization at 200 uM after 5 mins by spectrofluorometry relative to control; format: cell membranes
Summary of the method: (§1)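 Fresh DPH-labeled liposomes (ethanol injection into HEPES pH 7.4 with NaCl/KCl) contained 0–45 mol% cholesterol, with the remaining lipids POPC/POPE/CL/POPS/POPI/SM at 25:16:10:3:3:3. Enantiomer pairs were tested on the same day. Each was given at 200 uM final with DMSO at 0.5% v/v, and vehicle controls matched. After 5 min at 37 °C, DPH fluorescence polarization was measured. Values are % polarization change relative to control, mean ± SEM, n=7.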

Lipid bilayer [4] = assay: Binding affinity to DPH-labeled liposomal membrane without cholesterol assessed as increase in membrane fluidity by measuring decrease in DPH fluorescence polarization after 5 mins by spectrofluorometry; summary of the method: as §1
Lipid bilayer [5] = assay: Binding affinity to DPH-labeled liposomal membrane containing 20 mol% cardiolipin 40 mol% cholesterol assessed as increase in membrane fluidity by measuring decrease in DPH fluorescence polarization at 200 uM after 5 mins by spectrofluorometry
Summary of the method: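 DPH-labeled liposomes made by ethanol injection (10 mM total lipid, 50 uM DPH in the injected stock) into 10 mM HEPES pH 7.4 with 125 mM NaCl and 25 mM KCl. Membranes held 0 or 20 mol% cardiolipin, with or without 40 mol% cholesterol, and POPC/POPE/POPS/POPI/SM at 25:16:3:3:3. Drug was added at 200 uM final in 0.5% DMSO, incubated 37 °C for 5 min, and DPH polarization read. Results are % change vs DMSO control, mean ± SEM, n=7.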

Lipid bilayer [6] = assay: Binding affinity to DPH-labeled liposomal membrane containing 5 to 45 mol% cholesterol assessed as increase in membrane fluidity by measuring decrease in DPH fluorescence polarization after 5 mins by spectrofluorometry; summary of the method: as §1
Lipid bilayer [7] = assay: Binding affinity to DPH-labeled liposomal membrane containing 40 mol% cholesterol assessed as increase in membrane fluidity by measuring decrease in DPH fluorescence polarization at 200 uM after 5 mins by spectrofluorometry; summary of the method: as §1
Lipid bilayer [8] = assay: Increase in membrane fluidity in DPH-labeled liposomal membrane containing 20 mol% cardiolipin 40 mol% cholesterol assessed as change in DPH fluorescence polarization at 200 uM after 5 mins by spectrofluorometry relative to liposome without cardiolipin

SMILES	Activity (Canis familiaris [1])	Activity (Canis familiaris [2])	fold change (FC) (Lipid bilayer [3])	Activity (Lipid bilayer [4])	Activity (Lipid bilayer [5])	Activity (Lipid bilayer [6])	Activity (Lipid bilayer [7])	fold change (FC) (Lipid bilayer [8])
CCCN1CCCC[C@H]1C(=O)Nc1c(C)cccc1C [ROPIVACAINE]	64 µM	36 µM	1					
CCCCN1CCCCC1C(=O)Nc1c(C)cccc1C (racemic) [BUPIVACAINE]	39 µM	10 µM	1.7	Active	Active	Active	Active	
CCCCN1CCCC[C@H]1C(=O)Nc1c(C)cccc1C [LEVOBUPIVACAINE]	49 µM	17 µM	1.4	Active	Active		Active	3.7
CCCCN1CCCC[C@@H]1C(=O)Nc1c(C)cccc1C				Active	Active	Active	Active	3.7
